Screening results deposited in PubChem by several laboratories.
Shown are actives, neighbours in structure and some others; about 2.9% of the full set was active somewhere.
SF-1 act – activators of human nuclear receptor SF-1 | Q13285 | CHO-K1 Gal4-SF-1 LBD luciferase reporter; % increase over DMSO SF-1-specific signal | activation, % at 10 µM | hit rate 1.9% among 65,000;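 active = activation above the mean activation of all tested compounds plus 3 SD, cut at about 50% in these data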
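Assay system: CHO-K1 cells co-transfected with Gal4 DBD–human SF-1 LBD, 5xGal4 luciferase reporter / Input: 4,000 cells per well / Incubation: 20 h compound exposure at 37 °C after 1 h cell settling / Detection: SteadyLite luciferase luminescence / Control set: DMSO negative control and −SF1 background wells / Replication: one test per compound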
JNK3 inh – inhibitors of human JNK3 kinase; hit rate 0.61% among 60,000; purified JNK3 kinase activity, HTS; inhibition, % at 8 µM; in the data active = inhibition above about 17%;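 also: 0% = DMSO and 100% = reference inhibitor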
RORa activator – activates the human nuclear receptor RORA; hit rate 1.5% among 65,000; activation, % at 10 µM; P35398; CHO-K1 Gal4-RORA LBD luciferase reporter, luminescence; percent increase over mock-subtracted basal signal;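 active = activation above the mean of all tested compounds plus 3 SD, cut at about 49% in these data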;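 also: 0% = DMSO-treated RORA cells and 100% = added signal equal to DMSO minus mock-transfected cells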
PKA inh – inhibitors of human protein kinase A; PKA Kemptide phosphorylation, Kinase-Glo ATP luminescence; AID 524; hit rate 0.1% among 65,000; inhibition, % at 6 µM; P17612;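 active = inhibition above the screen-wide mean inhibition plus 3 SD, cut at about 21% in these data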
mHtt clearance – compounds clearing mutant huntingtin protein. HeLa Exon1htt(103Q)mCFP, aggregate imaging; zero = plate's median compound well. inhibition, % at 1.5 µM. hit rate 0.42% among 47,000;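 active = inhibition of aggregate fluorescence above about 70%, also judged a hit by eye on the cell image, limit read from the data, passing the limit was not always enough; inconclusive = no rule stated for this call; inactive = not judged a hit on image review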;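 also: cells exposed to compound for three days before fixation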
ROCK2 inh – inhibitors of human Rho kinase 2. O75116. purified ROCK2, Kinase-Glo ATP depletion luminescence. inhibition, % at 6 µM. hit rate 0.35% among 60,000;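 active = inhibition above the screen-wide mean inhibition plus 3 SD, cut at about 18% in these data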;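 also: plate controls were DMSO wells for no effect and Y-27632 control wells after no-enzyme background subtraction for full effect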
Target sequence (O75116 whole entry, looked up): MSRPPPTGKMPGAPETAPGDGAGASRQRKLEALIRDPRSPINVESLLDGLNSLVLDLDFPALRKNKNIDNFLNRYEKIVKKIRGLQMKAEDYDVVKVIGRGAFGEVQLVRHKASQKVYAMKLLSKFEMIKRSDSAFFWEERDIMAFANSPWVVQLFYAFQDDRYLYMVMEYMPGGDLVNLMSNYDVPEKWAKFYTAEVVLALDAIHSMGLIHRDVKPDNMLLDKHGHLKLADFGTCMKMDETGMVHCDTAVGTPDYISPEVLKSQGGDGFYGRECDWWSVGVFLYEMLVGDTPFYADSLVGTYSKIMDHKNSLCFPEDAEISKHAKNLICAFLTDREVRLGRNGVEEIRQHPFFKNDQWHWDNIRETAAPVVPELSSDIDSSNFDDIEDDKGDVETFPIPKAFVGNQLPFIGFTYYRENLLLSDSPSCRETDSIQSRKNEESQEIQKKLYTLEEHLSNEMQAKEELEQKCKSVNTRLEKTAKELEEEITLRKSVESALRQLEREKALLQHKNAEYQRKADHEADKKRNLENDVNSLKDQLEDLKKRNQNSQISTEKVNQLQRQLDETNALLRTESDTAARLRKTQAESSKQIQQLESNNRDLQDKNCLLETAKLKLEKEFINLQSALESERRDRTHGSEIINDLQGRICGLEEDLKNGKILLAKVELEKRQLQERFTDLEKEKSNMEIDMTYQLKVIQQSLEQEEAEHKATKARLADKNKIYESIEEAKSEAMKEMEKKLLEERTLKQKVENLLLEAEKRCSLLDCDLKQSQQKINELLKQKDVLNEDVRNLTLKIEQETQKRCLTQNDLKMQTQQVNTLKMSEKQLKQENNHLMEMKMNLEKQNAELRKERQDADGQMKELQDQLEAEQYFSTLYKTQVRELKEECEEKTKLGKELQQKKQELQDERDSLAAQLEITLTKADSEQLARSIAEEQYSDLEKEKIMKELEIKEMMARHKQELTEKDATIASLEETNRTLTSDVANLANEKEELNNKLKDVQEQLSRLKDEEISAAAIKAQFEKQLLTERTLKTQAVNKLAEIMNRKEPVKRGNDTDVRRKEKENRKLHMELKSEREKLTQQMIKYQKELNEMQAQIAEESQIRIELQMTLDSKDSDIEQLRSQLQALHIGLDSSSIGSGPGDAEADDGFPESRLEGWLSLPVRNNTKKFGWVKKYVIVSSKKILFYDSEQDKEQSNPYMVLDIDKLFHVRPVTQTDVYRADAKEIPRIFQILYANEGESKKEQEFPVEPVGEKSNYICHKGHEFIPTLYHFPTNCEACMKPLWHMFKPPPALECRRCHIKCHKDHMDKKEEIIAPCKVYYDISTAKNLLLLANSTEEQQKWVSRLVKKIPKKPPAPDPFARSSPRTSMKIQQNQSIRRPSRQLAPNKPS
An asterisk follows results filed as active; ? = inconclusive; . = no result shown.

SMILES	SF-1 act	JNK3 inh	RORa activator	PKA inh	mHtt clearance	ROCK2 inh
Cc1ccc(-n2c(C)nc3oc4ccccc4c(=O)c3c2=O)cc1	17.8	6.7	68.1*	-4.8	11.2	-3.0
CC(Oc1ccc(Cl)cc1)C(=O)Nc1nccs1 (stereo unspecified)	0.1	.	-10.1	-0.9	.	.
Brc1ccc(-c2nnc(-c3ccco3)o2)cc1	21.8	4.7	29.1	7.3	-25.3	1.1
Clc1ccc(-c2nnc(N3CCCC3)nn2)cc1	40.7	.	54.6*	-0.1	-16.7	.
Nc1nc(CSc2ccccn2)nc(Nc2ccccc2)n1	58.4*	.	24.1	0.5	5.1	.
CN(C)/C=C1\C(=O)c2ccc(N(C)C)nc2CC1c1ccccc1 (stereo unspecified)	-6.4	11.0	7.0	5.0	.	0.1
COc1cccc(-c2cn3nc(C)c(C)nc3n2)c1	23.8	5.4	37.2	-3.1	33.4	-11.6
Cc1ccc(NC(=O)CS(=O)(=O)c2c[nH]c3ccccc23)c(C)c1	22.6	.	16.0	6.8	.	.
Cn1c(C(=O)Nc2ccccc2)cc2sccc21	.	.	.	.	-9.7	.
O=C1c2ccccc2-c2onc3ccc(NCc4ccco4)c1c23	30.7	32.9*	26.8	5.8	.	-7.3
Cc1c(-c2nc(N)nc(Nc3ccccc3)n2)oc2ccccc12	161.7*	18.5*	88.7*	2.5	.	-8.3
c1ccc(SCc2nc(-c3ccncc3)no2)cc1	35.2	-4.0	36.9	4.9	4.8	4.6
O=C(CC(Nc1ccccc1)C(=O)O)c1ccccc1 (stereo unspecified)	34.9	.	58.6*	0.5	.	.
C/C(NC1CCCC1)=C(/C#N)C(N)=O	-7.6	31.9*	-1.4	2.7	.	9.5
O=C(NCCCn1ccnc1)C(Cc1ccc([N+](=O)[O-])cc1)N1C(=O)c2ccccc2C1=O (stereo unspecified)	.	.	.	.	31.9	.
Cc1cccn2c(=O)c3cc(C(=O)NC(C)c4ccccc4)c(=N)n(CCCn4ccnc4)c3nc12 (stereo unspecified)	-5.9	-4.1	2.9	6.8	.	2.5
Nc1nonc1-c1nc2ccccc2[nH]1	21.8	0.7	31.7	18.8	30.1	60.8*
CCCc1cc(C(=O)Nc2ccccc2SC)no1	56.5*	-3.4	0.9	-12.8	.	-3.5
Cc1ccc2cc3cc(C(=O)N(C)C4CCCCC4)oc3nc2c1	76.8*	-2.3	34.6	0.5	.	-5.9
Cc1cccc(-c2nnc(-c3ccccc3)o2)c1	59.5*	-3.0	45.5	12.5	.	1.0
O=C(Nc1ccc2nsnc2c1)c1cccs1	-4.7	4.4	3.2	8.4	-21.6	9.3
Cc1ccccc1-c1nnc(-c2ccccc2)o1	46.2	0.4	1.9	4.0	.	2.6
C=COC(=O)CSc1nc(-c2cccs2)ccc1C#N	69.2*	-1.2	40.3	2.6	.	12.3
COc1cccc(C(CC(=O)NCc2ccco2)NS(=O)(=O)c2ccc(C)cc2)c1OC (stereo unspecified)	14.8	-3.3	12.5	2.9	.	2.0
CC(=O)Oc1ccc2cc(-c3nc4ccccc4n3C)c(=O)oc2c1	64.6*	3.5	76.1*	-6.2	.	-2.7
SMILES	SF-1 act	JNK3 inh	RORa activator	PKA inh	mHtt clearance	ROCK2 inh
CC1CCN(Cc2nc(-c3ccccc3)no2)CC1	51.2*	4.1	19.1	7.7	65.0	14.2
Cc1csc(SCC(=O)NC(=O)NCc2ccccc2)n1	-11.3	1.9	-3.8	2.3	77.9*	-1.3
Cc1ccc(-c2nc3cc(Cl)ccc3o2)cc1	.	.	.	.	-15.3	.
COc1ccc(-c2c(=O)n(OCc3ccccn3)c3ccccc3[n+]2[O-])cc1OC	15.8	-3.8	-21.5	10.1	.	7.5
CCOC(=O)c1[nH]c(C)c(C(=O)Nc2ccccc2F)c1C	82.6*	0.3	110.5*	8.7	-325.5	7.2
COC(=O)c1ccccc1NC(=O)c1cc(-c2ccc(OC)c(OC)c2)on1	-4.0	-4.4	-5.0	-2.3	71.0*	-1.7
COC(=O)Cc1cc(=O)[nH]c(/N=C(\N)Nc2ccccc2C)n1	.	.	.	.	-22.0	.
COc1cccc(-c2cc(C(=O)N3C(C)CCCC3C)no2)c1 (stereo unspecified)	36.1	.	66.9*	7.8	.	.
CNc1nc(OCC(F)(F)F)nc(N2CCN(C34CC5CC(CC(C5)C3)C4)CC2)n1	.	.	.	.	29.0	.
CCc1nc2oc3ccccc3c(=O)c2c(=O)n1Cc1ccccc1	-13.3	1.8	-6.5	13.3	.	7.4
C/C(=N\O)c1ccc2[nH]ccc2c1	17.2	-3.9	31.8	6.1	57.5	6.4
Cc1cccc(N2CCN(C(=O)c3ccc(Cl)c(S(=O)(=O)NCc4ccco4)c3)CC2)c1C	53.1*	1.1	50.7*	0.3	.	5.0
Fc1ccc(COc2ccc(/C=N/n3cnnc3)cc2)cc1	6.7	-4.8	11.5	-2.9	-17.2	-0.2
Cc1nc(NC(=O)c2ccc(Br)o2)sc1C	.	.	.	.	21.4	.
CN(C)CC1CCCCC1C1(O)c2ccccc2CSc2sccc21 (stereo unspecified)	.	.	.	.	5.1	.
Cc1c(NC(=O)C(C)Sc2nc3ccccc3c(=O)n2CCO)c(=O)n(-c2ccccc2)n1C (stereo unspecified)	11.5	7.1	-15.2	0.5	-5.8	4.5
O=C(CSCc1ccc(Cl)cc1)N/N=C/c1ccc(Cl)cc1Cl	.	.	.	.	9.1	.
O=C(CSCC(=O)N1CCOCC1)Nc1nc(-c2ccc3c(c2)OCO3)cs1	48.2	-2.5	52.3*	8.3	.	3.9
CCOc1ccc(N2C(=O)CC(n3ccc(C)n3)C2=O)cc1 (stereo unspecified)	.	.	.	.	-5.0	.
CCNc1nc(N)c(C(=O)c2ccc(Cl)s2)s1	31.4	13.3	49.8*	6.0	-16.6	3.2
Cc1c(C(=O)N2CCCCC2)nnn1-c1nonc1N	.	.	.	.	-47.4	.
CN(C)c1ccc(-n2cc3c(=O)n(C)c(=O)n(C)c3c2)cc1	14.4	-17.6	48.7*	-6.0	-12.3	-5.5
COC(=O)CCC(=O)Nc1nc(-c2ccccc2)cs1	11.0	4.0	18.8	4.8	.	3.0
CCOc1ccc2nc(SCC(=O)c3cccs3)sc2c1	54.0*	7.2	26.0	3.5	.	2.1
CCN(CC)C(=O)Oc1ccc2c(=O)c(-c3ccc(OC)cc3)c(C)oc2c1	31.3	1.1	60.4*	8.6	-62.0	4.5
COc1ccccc1NC(=O)CN1C(=O)NC(CC(C)C)C1=O (stereo unspecified)	-0.2	5.1	1.1	11.6	.	4.3
CSCC[C@H](NC(=O)Nc1ccc(C)cc1C)C(=O)O	2.9	5.5	-17.3	7.6	42.8	4.4
